Structures are written as SMILES. The source made the active and inactive calls. The calls are words filed in the database; no cut-off is given here.

Assay [1] deals with SH-SY5Y. Kind of assay: Neuroprotective activity in human SH-SY5Y cells assessed as inhibition Abeta25-35-induced reduction of cell viability at 1 uM compound pretreated for 2 hrs before induction cell viability measured after 24 hrs (reference value: 69.77%). The assay is classed as functional.
Assay [2] deals with SH-SY5Y. As to the kind of experiment: Neuroprotective activity in human SH-SY5Y cells assessed as inhibition Abeta25-35-induced reduction of cell viability at 10 uM compound pretreated for 2 hrs before induction cell viability measured after 24 hrs (reference value: 69.77%). The assay is classed as functional.
A short description of assay [3]: Cytotoxicity against human HL60 cells by MTT assay. The assay is classed as functional, HL-60. Summed up:
(§1)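 Cells were exposed to compound at 10 μM, and cytotoxicity was expressed as percent inhibition of growth.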

The test system of another assay is A549. As to the kind of experiment: Cytotoxicity against human A549 cells by MTT assay. It counts as functional. Summed up:
as §1
On the technique in general: Tetrazolium assays rely on reduction of a dye to a coloured formazan, in cell work by metabolically active cells.

Assay [4] relates to SH-SY5Y. Kind of assay: Neuroprotective activity in human SH-SY5Y cells assessed as inhibition H2O2-induced damage measured as cell viability at 100 uM measured after 24 hrs. The assay is classed as functional. Summed up: (§2)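 Human SH-SY5Y cells were subjected to H2O2-induced damage, with compounds at 1 or 10 μM and L-NAC at 100 μM as the positive control. Cell viability was compared with control and with H2O2-only wells. Data are mean ± SD, n = 3-6.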

The test system of assay [5] is SH-SY5Y. Kind of assay: Neuroprotective activity in human SH-SY5Y cells assessed as inhibition OGD-induced injuries measured as increase in cell viability at 1 uM measured after 24 hrs. The assay is classed as functional. Summed up: (§3)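 Oxygen-glucose deprivation (OGD) injury was applied to human SH-SY5Y cells, with compounds at 1 μM or higher. Cell viability, or its increase, was compared with control and with OGD-only wells. Data are mean ± SD, n = 3-6.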

In assay [6] the test system is SH-SY5Y. As to the kind of experiment: Neuroprotective activity in human SH-SY5Y cells assessed as inhibition OGD-induced injuries measured as cell viability at 10 uM measured after 24 hrs. The assay is classed as functional. Summed up: as §3
Assay [7] has as its system SH-SY5Y. As to the kind of experiment: Neuroprotective activity in human SH-SY5Y cells assessed as inhibition H2O2-induced damage measured as cell viability at 10 uM measured after 24 hrs. The assay is classed as functional. In a few lines:
as §2

Assay [8] relates to SH-SY5Y. Kind of assay: Neuroprotective activity in human SH-SY5Y cells assessed as inhibition H2O2-induced damage measured as cell viability at 1 uM measured after 24 hrs. The assay is classed as functional, cell-based. Summed up: as §2
Assay [9] has as its system SH-SY5Y. As to the kind of experiment: Neuroprotective activity in human SH-SY5Y cells assessed as inhibition Abeta25-35-induced reduction of cell viability at 10 uM after 24 hrs by SRB assay. It counts as functional. (In general: The SRB assay estimates cell density from bound dye.)
Assay [10] has as its system SH-SY5Y. As to the kind of experiment: Neuroprotective activity in human SH-SY5Y cells assessed as inhibition OGD-induced injuries measured as cell viability at 1 uM measured after 24 hrs. The assay is classed as functional. In a few lines: as §3

With `CC(C)(C)c1ccc(-c2ccc(-c3noc(Cc4c[nH]c5ccccc45)n3)o2)cc1`, the outcome in the assay on SH-SY5Y [1] was inactive. Also, the Activity in the assay with SH-SY5Y [2] is reported as 92.1%.

As for `c1ccc(-c2ccc(-c3noc(Cc4c[nH]c5ccccc45)n3)o2)cc1`, the outcome in the assay with SH-SY5Y [1] and in the assay on SH-SY5Y [2] was inactive.

Turning to `OCc1ccc(-c2ccc(-c3noc(Cc4c[nH]c5ccccc45)n3)o2)cc1`, in the assay on SH-SY5Y [1], the outcome was inactive. Besides, the Activity in the assay with SH-SY5Y [2] is 92.1%.

Turning to `Nc1ncc(-c2ccc(-c3noc(Cc4c[nH]c5ccccc45)n3)o2)cn1`, the “inhibition (INH)” value in assay [3] is 26%; in the assay with A549, 2%. Moreover, the result with SH-SY5Y [1] and in the assay on SH-SY5Y [2] was inactive.

For `Clc1ccc(-c2ccc(-c3noc(Cc4c[nH]c5ccccc45)n3)o2)cc1`, the result in the assay on SH-SY5Y [1] was inactive. Also, in the assay on SH-SY5Y [2], the Activity worked out at 83.9%.

With `CC(=O)N[C@@H](CS)C(=O)O` [ACETYLCYSTEINE], the Activity in the assay with SH-SY5Y [4] is on record as 89.2%.

On to `Nc1ccc(-c2ccc(-c3noc(Cc4c[nH]c5ccccc45)n3)o2)cc1`, for which the “inhibition (INH)” value in assay [3] is given as 26%; in the assay on A549, 2%. Besides, in the assay on SH-SY5Y [1], the result was inactive. Moreover, the Activity in the assay with SH-SY5Y [2] is listed as 92.4%; in the assay with SH-SY5Y [5], 18.96%.

Regarding `O=C(O[C@@H]1Cc2c(O)cc(O)cc2O[C@@H]1c1cc(O)c(O)c(O)c1)c1cc(O)c(O)c(O)c1` [EPIGALOCATECHIN GALLATE], the Activity in the assay on SH-SY5Y [2] was determined as 96.2%.

In the case of `Nc1ccc(-c2cccc(-c3noc(Cc4c[nH]c5ccccc45)n3)c2)cc1`, the result with SH-SY5Y [1] and with SH-SY5Y [6] was inactive. The Activity in the assay on SH-SY5Y [2] was 106%.

Consider `CCc1ccc(-c2ccc(-c3noc(Cc4c[nH]c5ccccc45)n3)o2)cc1`, for which the outcome in the assay on SH-SY5Y [1] was inactive. The Activity in the assay on SH-SY5Y [2] turned out to be 100%.

Take `c1ccc2c(Cc3nc(-c4ccc(-c5ccc(N6CCOCC6)cc5)o4)no3)c[nH]c2c1`: the outcome in the assay with SH-SY5Y [1] and in the assay with SH-SY5Y [2] was inactive.

Consider `Brc1ccc(-c2ccc(-c3noc(Cc4c[nH]c5ccccc45)n3)o2)cc1`, for which the outcome with SH-SY5Y [1] was inactive. Further, in the assay on SH-SY5Y [2], the Activity was found to be 83.5%.

As for `Cc1cccc(-c2ccc(-c3noc(Cc4c[nH]c5ccccc45)n3)o2)c1`, the result in the assay on SH-SY5Y [1] and in the assay with SH-SY5Y [2] was inactive.

Consider `Nc1ccc(-c2ccc(-c3noc(Cc4c[nH]c5ccccc45)n3)s2)cc1`, for which the result in the assay with SH-SY5Y [1] and in the assay with SH-SY5Y [2] was inactive.

Regarding `CN(C)c1ccc(-c2ccc(-c3noc(Cc4c[nH]c5ccccc45)n3)o2)cc1`, the outcome in the assay with SH-SY5Y [1], in the assay with SH-SY5Y [2] and in the assay on SH-SY5Y [8] was inactive. In addition, the Activity with SH-SY5Y [7] worked out at 98%.

For `Oc1ccc(-c2ccc(-c3noc(Cc4c[nH]c5ccccc45)n3)o2)cc1`, the result with SH-SY5Y [1] and in the assay on SH-SY5Y [2] was inactive.

For the compound `N#Cc1ccc(-c2ccc(-c3noc(Cc4c[nH]c5ccccc45)n3)o2)cc1`, the result in the assay with SH-SY5Y [1] was inactive. Also, the Activity in the assay with SH-SY5Y [2] is recorded as 93.3%.

On to `CCCOc1ccc(-c2ccc(-c3noc(Cc4c[nH]c5ccccc45)n3)o2)cc1`, for which the Activity in the assay on SH-SY5Y [1] is 90%; in the assay with SH-SY5Y [2] it was 115.5%; in the assay with SH-SY5Y [6] it was 84.1%; in the assay on SH-SY5Y [9], 94%; in the assay on SH-SY5Y [7], 98%; in the assay with SH-SY5Y [10], 80.4%. The result in the assay on SH-SY5Y [8] was inactive.

With `Cc1ccccc1-c1ccc(-c2noc(Cc3c[nH]c4ccccc34)n2)o1`, the result with SH-SY5Y [1] and with SH-SY5Y [2] was inactive.

Consider `CCCc1ccc(-c2ccc(-c3noc(Cc4c[nH]c5ccccc45)n3)o2)cc1`, for which the Activity in the assay on SH-SY5Y [1] was found to be 89.7%; in the assay with SH-SY5Y [2], 114.2%; in the assay on SH-SY5Y [9], 96%.

Consider `CC(C)c1ccc(-c2ccc(-c3noc(Cc4c[nH]c5ccccc45)n3)o2)cc1`, for which the outcome in the assay on SH-SY5Y [1] was inactive. Moreover, in the assay on SH-SY5Y [2], the Activity was determined as 93.3%.

As to `CN1CCN(c2ccc(-c3ccc(-c4noc(Cc5c[nH]c6ccccc56)n4)o3)cc2)CC1`, the outcome in the assay with SH-SY5Y [1] and in the assay on SH-SY5Y [2] was inactive.

In the case of `Cc1ccc(-c2ccc(-c3noc(Cc4c[nH]c5ccccc45)n3)o2)cc1`, the outcome in the assay with SH-SY5Y [1] was inactive. Besides, the Activity in the assay with SH-SY5Y [2] is recorded as 80.3%.

Regarding `Fc1ccc(-c2ccc(-c3noc(Cc4c[nH]c5ccccc45)n3)o2)cc1`, the outcome with SH-SY5Y [1] was inactive. Besides, the Activity in the assay with SH-SY5Y [2] worked out at 84.8%.

With `COc1ccc(-c2ccc(-c3noc(Cc4c[nH]c5ccccc45)n3)o2)cc1`, the outcome in the assay with SH-SY5Y [1] and with SH-SY5Y [8] was inactive. For the same compound, the Activity in the assay on SH-SY5Y [2] was found to be 91.5%; with SH-SY5Y [7], 98%.

In the case of `CCOc1ccc(-c2ccc(-c3noc(Cc4c[nH]c5ccccc45)n3)o2)cc1`, the result with SH-SY5Y [1] and in the assay with SH-SY5Y [8] was inactive. The Activity with SH-SY5Y [2] was 89.1%; in the assay with SH-SY5Y [6], 76.2%; in the assay on SH-SY5Y [7] it was 98%; in the assay on SH-SY5Y [10] it was 80.6%.

The record behind these values is ChEMBL document CHEMBL3351263, “Synthesis and biological evaluation of novel marine-derived indole-based 1,2,4-oxadiazoles derivatives as multifunctional neuroprotective agents” (2015).
